In ChEMBL document CHEMBL4184121, “Semisynthesis, cytotoxicity, antimalarial evaluation and structure-activity relationship of two series of triterpene derivatives” (Bioorg Med Chem Lett, 2018):
Activity calls are given as the source filed them. The calls are words filed in the database; no cut-off is given here.

Legend:
Plasmodium falciparum [1] = test: Antiplasmodial activity against chloroquine-resistant Plasmodium falciparum W2 infected in human erythrocytes; type: functional, organism-based
Outline: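 P. falciparum W2 grown in fresh human O+ erythrocytes at 2% hematocrit in complete medium, 37 °C. Compounds tested over a 100–3.12 µM dilution series. IC50 estimated from the dose-response curve relative to drug-free control wells (100% parasite viability). Artemisinin run in parallel as control. Triplicates, at least three independent cultures (n = 3).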

[2] = Cytotoxicity against African green monkey Vero cells after 72 hrs by MTT assay; type: cell-based; conditions: chlorocebus sabaeus
Outline: (§1)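 VERO (ATCC CCL-81) and HepG2 (ATCC HB-8065) cells were exposed for 24, 48 or 72 h to an […] dilution series from 400 to 1.56 μM. CC50 was taken from the concentration–response curve. Triplicates, with at least three independent cultures (n = 3).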

[3] = Cytotoxicity against human HepG2 cells after 72 hrs by MTT assay; type: cell-based; outline: as §1
[4] = Selectivity index, ratio of CC50 for human HepG2 cells to IC50 for chloroquine-resistant Plasmodium falciparum W2; type: toxicity; conditions: read-out: Ratio CC50/IC50
Outline: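 SI = HepG2 CC50 / W2 IC50. CC50 came from HepG2 growth inhibition over a 400–1.56 µM dilution series, read at 24, 48 and 72 h. IC50 came from the W2 erythrocyte assay (100–3.12 µM range). Triplicates, at least three independent cultures.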

Plasmodium falciparum [5] = test: Antiplasmodial activity against chloroquine-sensitive Plasmodium falciparum 3D7; type: functional, organism-based
[6] = Resistance index, ratio of IC50 for chloroquine-resistant Plasmodium falciparum W2 infected in human erythrocytes to IC50 for chloroquine-sensitive Plasmodium falciparum 3D7; type: functional
Plasmodium falciparum [7] = test: Antiplasmodial activity against synchronous culture of chloroquine-resistant Plasmodium falciparum W2 ring stage parasite infected in human erythrocytes assessed as accumulation of ring forms at 100 uM after 24 to 72 hrs by Wright's eosin methylene blue staining based microscopic analysis; type: functional, organism-based
Outline: (§2)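 Stage-specificity test on W2 parasites in human erythrocytes, started at 2% parasitaemia. Parasites cultured at 2% hematocrit in complete medium at 37 °C.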

Plasmodium falciparum [8] = test: Antiplasmodial activity against synchronous culture of chloroquine-resistant Plasmodium falciparum W2 ring stage parasite infected in human erythrocytes assessed as reduction in parasitaemia at 100 uM after 24 to 72 hrs by Wright's eosin methylene blue staining based microscopic analysis; type: functional, organism-based; outline: as §2
Plasmodium falciparum [9] = test: Antiplasmodial activity against synchronous culture of chloroquine-resistant Plasmodium falciparum W2 ring stage parasite infected in human erythrocytes assessed as parasite cell death at 100 uM up to 72 hrs by Wright's eosin methylene blue staining based microscopic analysis; type: functional, organism-based; outline: as §2
Plasmodium falciparum [10] = test: Antiplasmodial activity against synchronous culture of chloroquine-resistant Plasmodium falciparum W2 ring stage parasite infected in human erythrocytes assessed as delayed appearance of trophozoites at 100 uM after 24 to 72 hrs by Wright's eosin methylene blue staining based microscopic analysis; type: functional, organism-based; outline: as §2
Subtilisin Carlsberg = target: T1, Subtilisin Carlsberg (Bacillus licheniformis, UniProt P00780); test: Inhibition of Bacillus licheniformis subtilisin A by green-fluorescent BODIPY FL dye based fluorescence assay
T1 sequence (P00780 whole entry): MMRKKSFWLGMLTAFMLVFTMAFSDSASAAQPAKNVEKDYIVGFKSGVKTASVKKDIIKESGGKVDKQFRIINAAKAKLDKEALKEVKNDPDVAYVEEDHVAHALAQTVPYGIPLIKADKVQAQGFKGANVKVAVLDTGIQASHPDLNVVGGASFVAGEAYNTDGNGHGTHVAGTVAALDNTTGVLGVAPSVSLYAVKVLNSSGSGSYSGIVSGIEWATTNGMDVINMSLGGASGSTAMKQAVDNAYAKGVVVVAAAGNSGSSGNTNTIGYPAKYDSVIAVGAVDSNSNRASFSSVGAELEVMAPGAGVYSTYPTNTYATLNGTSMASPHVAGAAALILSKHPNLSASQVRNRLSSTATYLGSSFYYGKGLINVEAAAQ
Outline: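 Purified B. licheniformis subtilisin A tested with a commercial fluorescent peptidase/protease kit, following the kit protocol. Test compound ranged from 5 to 0.01 mM. Fluorescence plotted against log inhibitor concentration.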

Plasmodium falciparum [11] = test: Antiplasmodial activity against Plasmodium falciparum assessed as combination index in presence of artemisinin; type: functional
Outline: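 Chloroquine-resistant P. falciparum W2 was grown in fresh human O+ erythrocytes at 2% hematocrit in complete medium at 37 °C. Artemisinin was co-tested with the triterpene using the one-point Chou–Talalay method, at a minimum of one combination ratio. CI is the sum of the two FICs: ≤1 synergy, 1–2 additivity, >2 antagonism. Triplicates, n = 3 independent cultures.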

Plasmodium falciparum [12] = test: Antiplasmodial activity against Plasmodium falciparum assessed as potentiation of artemisinin-induced antimalarial activity by measuring dose reduction index relative to artemisinin alone; type: functional

For `C=C(C)[C@@H]1CC[C@]2(C(=O)O)CC[C@]3(C)[C@H](CC[C@@H]4[C@@]5(C)CC[C@H](OC(=O)CCC)C(C)(C)[C@@H]5CC[C@]43C)[C@@H]12`, the IC50 (Plasmodium falciparum [1]) was 3.4 µM, the CC50 at 72 h [2] was greater than 400 µM and the CC50 at 72 h [3] was greater than 400 µM. For the same compound, the selectivity ratio [4] was greater than 117, the IC50 (Plasmodium falciparum [5]) was 5 µM and the “Ratio IC50” value [6] was 0.68. The Activity (Plasmodium falciparum [7]) was “Active”, the Activity (Plasmodium falciparum [8]) was “Active” and the Activity (Plasmodium falciparum [9]) was “Active”. For the same compound, the Activity (Plasmodium falciparum [10]) was “Active”, the IC50 (Subtilisin Carlsberg) was 93 µM and the CI (Plasmodium falciparum [11]) was 1.34. For the same compound, the Activity_index (Plasmodium falciparum [12]) was 4.
